High-throughput results from PubChem BioAssay.
SIAE primary – blocks human sialic acid acetylesterase. Q9HAT2. SIAE FP-Rh probe binding, fluorescence polarization. 370,000 tested, 0.69% active. AID 1053197. inhibition, % at 9.66 µM;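 active = inhibition above a cutoff: mean of compounds within the control limits plus 3 SD of those, cut at about 17% in these data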;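 also: 0% = plate median of compound wells and 100% = probe without SIAE protein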
TDP2 absorb – blocks human TDP2 phosphodiesterase activity; recombinant TDP2, T5PNP hydrolysis, p-nitrophenol absorbance 415 nm; 370,000 tested, 0.34% active; O95551; AID 720702; inhibition, % at 12.8 µM;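 active = inhibition above the mean of all tested compounds plus 3 SD, set per campaign, cut at about 25% in these data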;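 also: 0% = DMSO with enzyme and 100% = buffer with substrate but no TDP2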
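Material: recombinant human TDP2; quantity: TDP2 enzyme at 120 nM final; medium: Tris-HCl pH 7.5 with MgCl2; compound: single concentration, 12.8 µM nominal, with 1% DMSO; incubation: 2 h enzyme incubation at 37 °C; signal: epi absorbance; measure: percent inhibition; benchmarks: high control without enzyme, low control DMSO plus TDP2; repeats: singlicate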
mABHD4 FP – ABHD4 (mouse) inhibition, primary FP screen; Q8VD66; purified mABHD4, FP-Rh probe fluorescence polarization; inhibition, % at 8.92 µM; 370,000 tested, 0.54% active;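 active = inhibition exceeding the mean over every tested compound plus 3 SD, cut at about 30% in these data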;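 also: 0% = plate median of compound wells and 100% = S159A mutant with DMSO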
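Assay system: Wild-type mouse ABHD4 protein | Medium: HEPES pH 7.0 buffer, 150 mM NaCl, 0.01% Pluronic F-127 | Incubation: Enzyme–compound pre-incubation 45 min, then probe 60 min, both 25 °C | Technique: Fluorescence polarization with parallel and perpendicular emission, 525/598 nm | Evaluation: % inhibition of FP-Rh probe binding versus controls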
TCR CD3 inh – inhibitors of human TCR-CD3 interaction; TAMRA-labeled TCR probe fluorescence, biochemical; inhibition, % at 9.4 µM; 360,000 tested, 0.37% active;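 also: recombinant mutant TCR 2C K166C tagged with TAMRA read by polarization; 0% = receptor in buffer alone and 100% = receptor with positive control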
LEDGF integ inh – blocks HIV-1 LEDGF/p75-dependent DNA integration; TR-FRET IN-LEDGF/p75 DNA integration, Eu/Cy5; inhibition, % at 3.7 µM; 370,000 tested, 0.64% active;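 active = inhibition above the screen-wide mean plus 3 SD, cut at about 13% in these data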;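 also: signal is the Cy5 over europium emission ratio at 671 and 618 nm; 0% = plate median of compound wells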
HTRA1 inhibitor – inhibitors of human serine peptidase HTRA1 | Q92743 | recombinant HTRA1, FP-rhodamine activity-based probe, fluorescence polarization | inhibition, % at 5.96 µM | 340,000 tested, 0.5% active | AID 504803; in the data active = inhibition above about 36%;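 also: 0% = enzyme with DMSO and 100% = wells lacking enzyme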
Target sequence (Q92743 whole entry, looked up): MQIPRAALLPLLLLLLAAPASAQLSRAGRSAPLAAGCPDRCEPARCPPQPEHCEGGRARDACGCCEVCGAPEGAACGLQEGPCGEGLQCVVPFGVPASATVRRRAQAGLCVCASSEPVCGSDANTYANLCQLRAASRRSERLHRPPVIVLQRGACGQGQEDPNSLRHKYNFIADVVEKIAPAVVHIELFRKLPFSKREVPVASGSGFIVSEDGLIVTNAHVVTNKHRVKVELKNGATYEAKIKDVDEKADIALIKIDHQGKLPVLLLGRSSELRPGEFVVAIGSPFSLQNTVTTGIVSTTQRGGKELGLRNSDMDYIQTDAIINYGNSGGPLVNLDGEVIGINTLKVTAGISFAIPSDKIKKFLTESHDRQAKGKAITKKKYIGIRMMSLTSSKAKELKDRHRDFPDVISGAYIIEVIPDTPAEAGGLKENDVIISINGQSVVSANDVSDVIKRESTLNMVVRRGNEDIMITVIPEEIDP
BSA probe FL – interferes with TAMRA-BSA probe, flagging TCR-CD3 hits | AID 652035 | 1,200 tested, 10% active | shares compounds with TCR CD3 inh | TAMRA-labeled BSA probe fluorescence counterscreen | inhibition, % at 9.4 µM; in the data active = inhibition above about 23%;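 also: 0% = buffer low control and 100% = reference high control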
TCR-CD3 conf – TCR-CD3 interaction inhibition, confirmation; AID 652036; TAMRA-labeled TCR probe fluorescence binding assay; inhibition, % at 9.4 µM; 1,200 tested, 48% active; shares compounds with TCR CD3 inh
An asterisk follows results filed as active; . = no result given. Compounds with a hit are over-represented: about 2.2% of the library has one in this group of screens. Rule as the data show it, unless noted: active = inhibition above about 19%; inactive = the rest.

SMILES	SIAE primary	TDP2 absorb	mABHD4 FP	TCR CD3 inh	LEDGF integ inh	HTRA1 inhibitor	BSA probe FL	TCR-CD3 conf
C=CCNC(=S)NNC(=O)c1cccn(Cc2cccc(Cl)c2)c1=O	-4	-11	7	27*	4	9	-4	25*
COC(=O)C1(F)C(=O)NC(=O)NC1OC (configuration not stated)	-1	-6	-1	-1	4	.	.	.
O=C1CNC(=S)N1CCc1ccc(O)c(O)c1	9	7	22	31*	2	.	-12	27*
C/C(=N/NC(=O)c1cccs1)c1cccs1	-4	-21	-6	-1	-2	1	.	.
O=C(NCCCl)NNC(=O)c1cc2ccccc2cc1O	10	-16	0	19*	-2	10	-4	16
CCc1cc2c(nc1CC)CCCN2S(=O)(=O)c1c(C)noc1C	-7	1	11	-5	-1	.	.	.
COc1ccc(NC(=O)CSc2nnc(-c3ccco3)c(-c3ccco3)n2)cc1OC	12	3	16	5	1	-4	.	.
O=C(Nc1ccc(C(O)(C(F)(F)F)C(F)(F)F)cc1)c1c(F)cccc1F	-9	6	-33	.	-5	.	.	.
Cc1ccc2c(c1)-c1c(ssc1=S)C(C)(C)N2C(=O)c1ccco1	10	5	-1	-2	-3	8	.	.
COCCCn1c(=N)c(C(N)=S)cc2c(=O)n3cccc(C)c3nc21	4	-8	1	28*	1	27	-4	12
Cn1nnnc1SCC(=O)Nc1cc(C(C)(C)C)nn1-c1ccccc1	-2	9	-2	-1	1	-2	.	.
Cc1nn(CC(=O)NC2CCS(=O)(=O)C2)c(C)c1[N+](=O)[O-] (configuration not stated)	6	8	6	27*	2	4	3	-1
O=C(CSc1nnc(-c2ccco2)n1Cc1ccco1)c1ccc([N+](=O)[O-])cc1	3	-7	10	.	7	.	.	.
COc1cccc(CNS(=O)(=O)c2cc(Br)ccc2Br)c1OC	-3	-5	-10	5	-8	.	.	.
COc1cc(NC(=S)N2CCc3ccccc3C2)cc(OC)c1	3	-5	9	-6	2	-5	.	.
O=c1[nH]c(C(Cl)Cl)nc2sc3c(c12)CCN(Cc1ccccc1)C3	-4	10	-5	25*	3	6	-4	15
C=CCNC(=S)NNC(=O)c1cc(O)ccc1O	1	10	21	38*	-6	.	-10	23*
Cc1cccc(OCC(=O)NCC(=O)N/N=C/c2cc(Br)cc(Br)c2O)c1	5	-5	-6	51*	-12	18	-18	41*
C[C@@H]1CN([C@H](C)CO)C(=O)c2cc(NC(=O)Nc3ccc(C(F)(F)F)cc3)ccc2O[C@H]1CN(C)S(=O)(=O)c1ccccc1	-174	-12	-132	30*	2	-113	-2	15
Cc1ccc(C(=O)Nc2cccc([N+](=O)[O-])c2)cc1S(=O)(=O)Nc1ccc(NC(=O)c2ccccc2)cc1	-50	7	-98	30*	-1	-88	10	23*
O=c1nc2c(O)cccn2c2c1c(=O)[nH]c1ccccc12	3	-21	0	54*	13	17	-11	13
CCNC(=O)N(C)[C@H]1C[C@H]2c3[nH]c4ccccc4c3CCN2C[C@H]1[C@H](C)O	3	-6	4	1	1	.	.	.
Cn1ccnc1C(O)c1ccccc1 (configuration not stated)	-8	-1	3	-3	0	-4	.	.
CCC(CC)C1C(C#N)=C(N)Oc2cc(C)oc(=O)c21 (configuration not stated)	-1	2	-9	9	-3	1	.	.
O=C1Nc2ccc(Br)cc2C1(O)c1ccccc1 (configuration not stated)	3	-4	0	4	3	-3	.	.
SMILES	SIAE primary	TDP2 absorb	mABHD4 FP	TCR CD3 inh	LEDGF integ inh	HTRA1 inhibitor	BSA probe FL	TCR-CD3 conf
Cc1c(C)c2c(C)nn(-c3ccccc3)c2[nH]c1=O	2	1	3	-4	-2	-2	.	.
C/C(=N\OCc1nc2ccccc2c(=O)n1/N=C/c1cc(C)cc([N+](=O)[O-])c1O)c1ccccc1	11	-22	8	39*	0	0	-6	50*
O=C1NC[C@H](Cc2ccc(O)cc2)N(CCc2cccc(F)c2)C1=O	1	6	2	64*	1	.	5	3
O=C(Nc1cccc(NC(=O)c2ccc(-c3ccc(Br)cc3)o2)c1)c1ccco1	-91	-5	-56	56*	-2	-76	24*	44*
COC1(OC)C(/C=C/c2ccc(Cl)cc2)C(C#N)(C#N)C1(OC)OC (configuration not stated)	-5	-1	2	21*	1	-11	-4	3
COC(=O)c1cc(C)oc1C	3	3	-2	.	1	.	.	.
Clc1ccc2nc(CNc3nc(N4CCOCC4)nc4c3ncn4-c3ccsc3)[nH]c2c1	3	7	-12	.	-1	.	.	.
O=C(NC(=S)NNC(=O)c1cccs1)c1ccccc1	5	6	2	22*	-3	-1	1	25*
Nc1c(C(=O)O)ccc2c1C(=O)c1ccccc1C2=O	-17	11	2	8	-1	2	.	.
Cn1ccc2c(N3CCCCCC3)cc3c(c21)C1CCC3O1 (configuration not stated)	8	2	13	22*	11	.	1	2
O=C1CSc2ccc(C(=O)N3CCCC(C(=O)N4CCCCC4)C3)cc2N1 (configuration not stated)	6	9	5	.	-3	.	.	.
COc1ccc(CCNC(=O)c2ccc3c(c2)ncn3C2CCCCC2)cc1	0	-1	0	.	2	.	.	.
COc1ccc(Cc2c(C3CCCCC3)nc3ccc(C)cn23)c(C)c1	0	1	11	-6	-1	.	.	.
